The subject of assay [1] is Mycobacterium tuberculosis. Description: Antimycobacterial activity against multidrug resistant Mycobacterium tuberculosis. The format is functional. In outline: (§1)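 MIC determined by agar dilution, following the NCCLS-recommended approach, in duplicate. Strains were M. tuberculosis H37Rv and a multidrug-resistant M. tuberculosis. Concentrations were tested up to 25 µg/mL.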

A further assay has as its system Vero. Description: Selectivity index, IC50 for Vero cell line/ MIC for multidrug resistant Mycobacterium tuberculosis. In kind it is functional. The gist of the method:
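Vero cells were exposed to compound at 62.5 µg/mL for 72 h. Viability was read by MTT conversion to formazan. Selectivity index is the Vero IC50 divided by the agar-dilution MIC against the listed strain.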

Assay [2] deals with Mycobacterium tuberculosis. Description: Antimycobacterial activity against multidrug resistant Mycobacterium tuberculosis at 25 ug/ml. In kind it is functional, organism-based. The gist of the method: as §1

Converted amounts (≈) assume the structure as drawn. The source made the active and inactive calls. The rule behind the calls is not given here. Bounds are passed on as bounds.

Take `C/C(=N\N=C(/S)Nc1ncc(C2CCC2)o1)c1ccc(C)cc1`: the MIC in assay [1] was 0.78 µg/mL (≈ 2.37 µM).
In the case of `C/C(=N\N=C(/S)Nc1ncc(C2CCC2)o1)c1ccc(O)cc1`, the lowest concentration to inhibit growth in assay [1] (MIC) was 3.12 µg/mL (≈ 9.44 µM).
With `O=[N+]([O-])c1cccc(/C=N/N=C(\S)Nc2ncc(C3CCC3)o2)c1`, in assay [1], the minimum inhibitory concentration (MIC) stood at 0.78 µg/mL (≈ 2.26 µM).
As for `S=C(NN=C(c1ccccc1)c1ccccc1)Nc1ncc(C2CCC2)o1`, the MIC in assay [1] is 0.1 µg/mL (≈ 0.266 µM). In addition, in the assay with Vero, the Selectivity index is listed as greater than 1250.
In assay [1], `COc1cc(/C=N/N=C(\S)Nc2ncc(C3CCC3)o2)ccc1O` yielded an MIC of 12.5 µg/mL (≈ 36.1 µM).
Still for that read-out and setting: under `C/C(=N\N=C(/S)Nc1ncc(C2CCC2)o1)c1ccc(N)cc1` stands 0.78 µg/mL (≈ 2.37 µM); under `Oc1ccccc1/C=N/N=C(\S)Nc1ncc(C2CCC2)o1`, 6.25 µg/mL (≈ 19.8 µM).
With `N/N=C(\S)Nc1ncc(C2CCC2)o1`, the outcome in assay [2] was inactive.
In turn, `O=[N+]([O-])c1ccc(/C=N/N=C(\S)Nc2ncc(C3CCC3)o2)cc1` registered an MIC in assay [1] of 0.39 µg/mL (≈ 1.13 µM).
In turn, `S=C(NN=C(Cc1ccccc1)Cc1ccccc1)Nc1ncc(C2CCC2)o1` gave an MIC in assay [1] of 6.25 µg/mL (≈ 15.4 µM). Against the preceding molecule, the MIC is about 16-fold higher.
`CO[C@H]1/C=C/O[C@@]2(C)Oc3c(C)c(O)c4c(O)c(c(/C=N/N5CCN(C)CC5)c(O)c4c3C2=O)NC(=O)/C(C)=C\C=C\[C@H](C)[C@H](O)[C@@H](C)[C@@H](O)[C@@H](C)[C@H](OC(C)=O)[C@@H]1C` [RIFAMPIN] came in with an MIC in assay [1] of 3.12 µg/mL (≈ 3.79 µM).
Turning to `NNC(=O)c1ccncc1` [ISONIAZID], the MIC in assay [1] was 1.56 µg/mL (≈ 11.4 µM).
Take `S=C(N/N=C(\c1ccccc1)c1ccc(Br)cc1)Nc1ncc(C2CCC2)o1`: inhibition of growth in assay [1] (MIC) required 0.05 µg/mL (≈ 0.11 µM).
As to `C/C(=N\N=C(/S)Nc1ncc(C2CCC2)o1)c1ccccc1`, in assay [1], the lowest concentration to inhibit growth (MIC) was 3.12 µg/mL (≈ 9.92 µM).
For `Oc1[nH]c2ccc(F)cc2c1/N=N/C(S)=N/c1ncc(C2CCC2)o1`, in assay [1], the MIC was found to be 12.5 µg/mL (≈ 34.8 µM).
`C/C(=N\N=C(/S)Nc1ncc(C2CCC2)o1)c1ccccc1O` registered an MIC in assay [1] of 3.12 µg/mL (≈ 9.44 µM).
In assay [1], `CN(C)c1ccc(/C=N/N=C(\S)Nc2ncc(C3CCC3)o2)cc1` registered an MIC of 3.12 µg/mL (≈ 9.08 µM).
Turning to `COc1ccc(/C=N/N=C(\S)Nc2ncc(C3CCC3)o2)cc1`, in assay [1], inhibition of growth (MIC) required 6.25 µg/mL (≈ 18.9 µM). This MIC is about 2-fold higher than that of the molecule before.
`Cc1ccc(/C=N/N=C(\S)Nc2ncc(C3CCC3)o2)cc1`: inhibition of growth in assay [1] (MIC) required 3.12 µg/mL (≈ 9.92 µM).
Same read-out and setting: under `COc1c(N2CCNC(C)C2)c(F)cc2c(=O)c(C(=O)O)cn(C3CC3)c12` (stereo unspecified) [GATIFLOXACIN] stands 6.25 µg/mL (≈ 16.6 µM).
Molecule `Oc1[nH]c2ccccc2c1/N=N/C(S)=N/c1ncc(C2CCC2)o1` had an MIC in assay [1] of 25 µg/mL (≈ 73.2 µM).
The molecule `CC[C@@H](CO)NCCN[C@@H](CC)CO` [ETHAMBUTOL] came in with an MIC in assay [1] of 25 µg/mL (≈ 122 µM).
In turn, `O=[N+]([O-])c1ccccc1/C=N/N=C(\S)Nc1ncc(C2CCC2)o1` returned an MIC in assay [1] of 0.78 µg/mL (≈ 2.26 µM).
With `S=C(N/N=C/c1ccc(Cl)cc1)Nc1ncc(C2CCC2)o1`, it took 1.56 µg/mL (≈ 4.66 µM) to inhibit growth in assay [1] (MIC). Compared with the last molecule, the MIC is about 2-fold higher.
`C/C(=N\N=C(/S)Nc1ncc(C2CCC2)o1)c1ccc([N+](=O)[O-])cc1` came in with an MIC in assay [1] of 0.2 µg/mL (≈ 0.556 µM).

For the origin of these results see ChEMBL document CHEMBL1148530, “Discovery of new antitubercular oxazolyl thiosemicarbazones” (J Med Chem, 2006).
